Bioassay records deposited in PubChem BioAssay by several laboratories.
Rows were chosen to be rich in hits. Some 0.88% of all compounds tested hit in one or more screens of this group.
PKA-R2B activ: activators of human PKA-R2B complex; activation, % at 11.4 µM; 340,000 tested, 0.079% active; AID 504700; P22694+P31323; PKA-R2B holoenzyme dissociation, Cy5-IP20 fluorescence polarization; R2B truncated from residue 108, S112A mutant; 0% DMSO only, 100% 113 µM cGMP;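 active means activation above a cutoff set at the mean over all compounds plus 3 SD, cut at about 18% in these data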;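 further: higher means more holoenzyme dissociation and a rise in polarization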
APJ antagonist: blocks the human apelin receptor APJ; P35414; CHO-K1 APJ beta-arrestin complementation, luminescence; inhibition, % at 20 µM; 330,000 tested, 0.32% active;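 active means inhibition above about 40% at 20 µM, limit read from the data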;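 further: cells challenged with 10 nM apelin-13 agonist together with compound; plate controls were apelin-13 plus DMSO wells for no effect and DMSO wells lacking apelin-13 for full effect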
APJ agonist: agonists of human APJ apelin receptor; P35414; CHO-K1 APJ PathHunter beta-arrestin, luminescence; 0% DMSO wells, 100% apelin; activation, % at 20 µM; 330,000 tested, 0.11% active; AID 2520;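 active means activation more than six SD over the plate average, tested at 20 µM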;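 further: 0% = DMSO alone and 100% = apelin-13 at 10 nM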
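Test system – PathHunter CHO-K1 APJ (AGTRL-1) beta-arrestin reporter cells · Input – 1000 cells/well · Compound – single test compound dose, 20 µM final, 1% DMSO · Times – compound stimulation 90 min at 25 °C, detection 60 min · Technique – beta-gal luminescence · Read-out basis – APJ–arrestin association signal · Control set – negative DMSO alone, positive Apelin-13 at 10 nM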
CCR6 antagonist: CCR6 (human) receptor antagonism. 340,000 tested, 0.49% active. AID 493098. P51684. inhibition, % at 20 µM. CHO-K1 CCR6 PathHunter beta-arrestin, luminescence, CCL20-stimulated;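 active means compounds whose inhibition of the agonist-driven luminescence signal at 20 µM reaches about 50%, limit read from the data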;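 further: cells stimulated with CCL20 at 14 nM final; plate controls were DMSO with CCL20 for no effect and DMSO without agonist for full effect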
CXCR6 block: blocks human CXCR6 beta-arrestin recruitment | O00574 | CHO-K1 PathHunter CXCR6 beta-arrestin, luminescence | inhibition, % at 20 µM | 360,000 tested, 0.36% active; in the data active means inhibition above about 34%, passing the limit was not always enough;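 further: antagonist mode with CXCL16 agonist at 10 nM final; 0% = 10 nM CXCL16 with DMSO and 100% = unstimulated wells without agonist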
Target sequence (O00574 whole entry, looked up): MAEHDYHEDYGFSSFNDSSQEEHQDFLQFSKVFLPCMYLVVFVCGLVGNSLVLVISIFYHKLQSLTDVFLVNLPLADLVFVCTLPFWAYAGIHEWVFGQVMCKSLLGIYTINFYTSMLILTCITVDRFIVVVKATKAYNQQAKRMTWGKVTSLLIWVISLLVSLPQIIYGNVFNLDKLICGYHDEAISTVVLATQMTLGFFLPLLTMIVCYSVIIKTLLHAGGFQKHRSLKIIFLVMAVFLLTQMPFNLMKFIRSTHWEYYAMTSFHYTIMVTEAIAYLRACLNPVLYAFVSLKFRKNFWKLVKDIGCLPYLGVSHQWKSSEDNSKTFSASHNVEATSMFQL
PKA-R1A act: activates the PKA-R1A holoenzyme complex. AID 504707. PKA-R1A dissociation, Cy5-IP20 fluorescence polarization; scaled: DMSO 0%, 113 µM cGMP 100%. 340,000 tested, 0.083% active. activation, % at 11.4 µM. P00514+P68181;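 active means percent activation above the mean of all tested compounds plus 3 SD, cut at about 19% in these data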;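 further: higher means more PKAc released from R1A so a rise in polarization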
APJ antag conf: confirmation of human APJ apelin receptor antagonists; shares compounds with APJ antagonist; inhibition, % at 20 µM; 950 tested, 66% active; APJ beta-arrestin recruitment, luminescence, antagonist mode; in the data active means inhibition above about 50%
R2B FP artifact: FP assay interference, PKA-R2B counter-screen. shares compounds with PKA-R2B activ. FP artifact counterscreen, fluorescence polarization. activation, % at 11.4 µM. 270 tested, 6% active. AID 504796; in the data active means activation above about 20%;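 further: Cy5 labelled IP20 peptide probe with compound but no PKA protein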
PKA-R2B confirm: confirmation of human PKA-R2B complex activators. shares compounds with PKA-R2B activ. fluorescence polarization, activation. activation, % at 11.4 µM. 270 tested, 9% active; in the data active means activation above about 19%
Starred values were filed as active, the others as inactive; nt = not tested or not shown.

SMILES	PKA-R2B activ	APJ antagonist	APJ agonist	CCR6 antagonist	CXCR6 block	PKA-R1A act	APJ antag conf	others
Cc1cccc2cc3c(N)c(C(=O)N4CCOCC4)sc3nc12	11	51*	-11	23	7	0	7
CCn1c(SCC(=O)Nc2cc(OC)ccc2OC)nnc1C1CCCCC1	-8	8	-2	1	3	-4	nt
O=[N+]([O-])c1cccc(/C=N/NS(=O)(=O)c2ccccc2)c1	13	65*	-10	47	10	3	68*
COc1cccc(N2CC(C)Cn3c2nc2c3c(=O)n(CCN3CCOCC3)c(=O)n2C)c1 (stereo not given)	-4	42*	-6	-11	18	-11	62*
Cc1ccc(C(=O)COC(=O)CNC(=O)Cc2ccccc2)cc1[N+](=O)[O-]	3	45*	-10	68*	26	-10	62*
COc1ccc([C@@H]2C[C@H]3[C@@H](CN2S(=O)(=O)c2ccccc2)C(=O)C[C@@H](c2ccc(OC)cc2)N3S(=O)(=O)c2ccccc2)cc1	nt	nt	nt	nt	-4	nt	nt
O=C(COC(=O)c1ccc(Br)o1)c1ccc(S(=O)(=O)N2CCCCC2)cc1	-10	68*	-12	64*	44*	-2	90*
CC(C)[C@@H]1Cc2[nH]n(C)c(=O)c2[C@H](c2ccc(Cl)cc2)O1	nt	nt	nt	nt	-4	nt	nt
CC(C)CNc1ncnc2c1ncn2[C@H]1CN(Cc2ccc(C(=O)O)cc2)C[C@@H](CO)O1	nt	nt	nt	nt	5	nt	nt
C=CCN(CC=C)Cc1c(O)ccc2c1oc(=O)c1ccccc12	-19	47*	-11	13	37	-1	78*
C[C@@]12CCC=C[C@H]1[C@H](c1ccccc1Br)N(Cc1ccccc1)C2=O	11	nt	nt	21	-2	2	nt	R2B FP artifact=-3;PKA-R2B confirm=-3
CC(C)(C)OC(=O)C[C@@H]1C/C=C\C[C@H](CC(=O)N(CCO)Cc2ccccc2)C(=O)NC[C@@H](c2ccccc2)OC1=O	-2	54*	-9	56*	56*	-11	100*
COc1ccc(NC(=O)CSc2nnc(-c3ccccn3)n2-c2ccccc2)cc1OC	-16	41*	0	-14	-2	-5	-16
CC(C)C[C@H]1CNC(=O)C(=O)N1C[C@H]1CCCN1C[C@H](CC(C)C)N1C[C@H](CC(C)C)N(CCc2ccccc2)C(=O)C1=O	nt	nt	nt	nt	7	nt	nt
CC(C)C[C@H]1CNC(=S)N1C[C@H]1CCCN1C[C@H](Cc1ccccc1)N1C[C@H](Cc2ccc(O)cc2)N(CCc2ccccc2)C1=S	nt	nt	nt	nt	7	nt	nt
CSc1ncc(Cl)c(C(=O)Nc2ccc(C)c(C)c2)n1	0	10	-4	14	-2	-8	nt
O=C(C1=C(O)C(=O)N(CCN2CCOCC2)C1c1ccco1)c1cc2ccccc2o1 (stereo not given)	-3	50*	-24	14	26	-5	41
CCCCCCCCCCn1c2c(c(=N)c3c1CCC3)CCC2	-2	27	-4	19	-11	7	nt
CCCCNC(=S)NNC(=O)CCn1cc(C)cn1	-11	13	-4	15	1	-7	nt
CCc1nc2c(OCCC3CCCCC3)cccn2c1N(C)C(=O)CC(C)C	nt	nt	nt	nt	21	nt	nt
CN1CCCC(OC(=O)c2cc(Br)ccc2Cl)C1 (stereo not given)	0	51*	-4	16	0	-2	35
CCCCCCCCCCCCCCCC[N+](C)(C)CCN(Cc1ccc(OC)cc1)c1ncccn1	30*	51*	-14	65*	5	-4	42	R2B FP artifact=-1;PKA-R2B confirm=36*
CC(=O)NC(=S)Nc1ccccc1C(=O)Nc1ccccc1	1	16	-7	10	5	-13	nt
CC(C)NC(=S)N/N=C1\CCCCC1C1CCCCC1 (stereo not given)	6	43*	-7	85*	28	-4	85*
COc1ccccc1N1CCN(C(=O)c2c(C)cc(=O)oc2C)CC1	-2	57*	-2	16	-2	-6	19
SMILES	PKA-R2B activ	APJ antagonist	APJ agonist	CCR6 antagonist	CXCR6 block	PKA-R1A act	APJ antag conf	others
Cc1ccc(Nc2cc(C)nn2-c2nc(C)cc(=O)[nH]2)cc1	-4	87*	-16	82*	64*	16	108*
CCN(CC)S(=O)(=O)c1cccc(NC(=O)COC(=O)C2CC3C=CC2C3)c1 (stereo not given)	-7	-11	-1	-8	-15	2	nt
COc1ccc(/C=C(\NC(=O)c2ccc(Cl)cc2)C(=O)NCC2CCCO2)cc1OC (stereo not given)	-3	-3	-2	6	10	-2	nt
Cc1nn(CCC(=O)NNC(=S)Nc2ccc(F)cc2)c(C)c1Br	0	52*	-5	28	16	-2	108*
Cc1nc2ccc(N=NC3=C(O)CC(C)(C)CC3=O)cc2s1	-2	-19	4	29	4	-8	nt
O=[N+]([O-])c1cccc(/C=N/Nc2nc(NCc3ccccc3)nc(N3CCOCC3)n2)c1O	-2	76*	-10	107*	95*	1	124*
CCCS(=O)(=O)NC(=O)C1(C)CCCN(C(=O)c2ccc3c(c2)OCO3)C1 (stereo not given)	nt	nt	nt	nt	-3	nt	nt
CC1(C)C(c2ccccc2)=NC(c2ccc(Br)cc2)N1O (stereo not given)	2	77*	-11	58*	34	-10	33
CNC(=O)CSc1nc2nc(C)cc(C)n2n1	8	-8	-3	5	-6	-13	nt
O=C(c1ccccc1)c1cccn1CC(=O)N1CCc2ccccc2C1	-11	50*	-6	51*	48*	-4	94*
Cc1csc(NC(=O)c2ccc(COc3ccccc3)o2)n1	-10	-6	-1	22	0	-9	nt
COc1ccc(CC(=O)OCC(=O)Nc2ccc(N3CCOCC3)cc2)cc1	-2	-8	1	-2	-11	0	nt
O=[N+]([O-])c1ccc(NNC(=S)Nc2ccccc2)cc1	-7	43*	-11	67*	38	9	99*
